Source: ChEMBL document CHEMBL1268908, “Design, synthesis, radiolabeling, and in vivo evaluation of carbon-11 labeled N-[2-[4-(3-cyanopyridin-2-yl)piperazin-1-yl]ethyl]-3-methoxybenzamide, a potential positron emission tomography tracer for the dopamine D(4) receptors” (J Med Chem, 2010)

Tests used:
Type in all cases: ADME, organism-based, Macaca mulatta
[1] = Biodistribution in rhesus monkey cerebellum at 150.3 MBq, iv after 0.25 mins; conditions: in vivo, 15 s
How it was run: (§1)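 Male rhesus monkey under ketamine (10 mg/kg im) with head fixation. After a 20 min 68Ge-68Ga transmission scan, the [11C]-labelled tracer in saline (pH 7.4) was injected iv, at 2.9 TBq/μmol specific radioactivity at injection. A dynamic 3D PET scan followed over 90 min (6×0.5, 7×1, 20×2, 8×5 min frames). Regions were defined on T1-weighted 1.5 T MRI, and uptake is given as %ID/mL.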

[2] = Biodistribution in rhesus monkey entorhinal cortex at 150.3 MBq, iv after 1.75 mins; conditions: in vivo, 105 s
How it was run: (§2)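 Single male rhesus monkey anesthetized with ketamine 10 mg/kg im, head fixed. Attenuation correction by 20 min 68Ge-68Ga transmission scan. [11C]-tracer in saline (pH 7.4) given iv, specific radioactivity 2.9 TBq/μmol at injection. Dynamic 3D PET emission scan over 90 min in frames of 0.5 to 5 min. MRI T1 images used to define VOIs. Uptake expressed as […].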

Hippocampus [3] = assay: Biodistribution in rhesus monkey hippocampus at 150.3 MBq, iv after 2.25 mins; conditions: in vivo, 135 s; how it was run: as §2
[4] = Biodistribution in rhesus monkey cerebellum at 150.3 MBq, iv after 2.25 mins; conditions: in vivo, 135 s; how it was run: as §1
[5] = Biodistribution in rhesus monkey occipital lobe at 150.3 MBq, iv after 3.5 mins; conditions: in vivo
How it was run: (§3)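 Male rhesus monkey under ketamine 10 mg/kg im, head fixed; 20 min 68Ge-68Ga transmission scan, then 90 min dynamic 3D PET (6×0.5, 7×1, 20×2, 8×5 min frames) after iv [11C]-labelled tracer in saline, specific radioactivity about 2.9 TBq/μmol at injection. Regions defined on T1-weighted MRI; uptake expressed as % injected dose per mL.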

[6] = Biodistribution in rhesus monkey retina at 150.3 MBq, iv after 3.5 mins; conditions: in vivo
Striatum [7] = assay: Biodistribution in rhesus monkey striatum at 150.3 MBq, iv after 5.5 mins; conditions: in vivo
Striatum [8] = assay: Biodistribution in rhesus monkey striatum at 150.3 MBq, iv after 6.5 mins; conditions: in vivo
Hippocampus [9] = assay: Biodistribution in rhesus monkey hippocampus at 150.3 MBq, iv after 7.5 mins; conditions: in vivo, 0.125 h; how it was run: as §3
[10] = Biodistribution in rhesus monkey cingulate cortex at 150.3 MBq, iv after 13 mins; conditions: in vivo; how it was run: as §1
[11] = Biodistribution in rhesus monkey cerebellum at 150.3 MBq, iv after 15 mins; conditions: in vivo, 0.25 h; how it was run: as §1
[12] = Biodistribution in rhesus monkey cingulate cortex at 170.3 MBq, iv after 17 mins; conditions: in vivo, in the assay text read “150.3 MBq” for “170.3 MBq”; how it was run: as §2
[13] = Biodistribution in rhesus monkey entorhinal cortex at 170.3 MBq, iv after 17 mins; conditions: in vivo, in the assay text read “150.3 MBq” for “170.3 MBq”; how it was run: as §2
[14] = Biodistribution in rhesus monkey cingulate cortex at 150.3 MBq, iv after 23 mins; conditions: in vivo; how it was run: as §1
Hippocampus [15] = assay: Biodistribution in rhesus monkey hippocampus at 150.3 MBq, iv after 25 mins; conditions: in vivo; how it was run: as §2
[16] = Biodistribution in rhesus monkey occipital lobe at 150.3 MBq, iv after 27 mins; conditions: in vivo, 0.45 h; how it was run: as §3
[17] = Biodistribution in rhesus monkey cingulate cortex at 150.3 MBq, iv after 29 mins; conditions: in vivo; how it was run: as §1
Hippocampus [18] = assay: Biodistribution in rhesus monkey hippocampus at 150.3 MBq, iv after 31 mins; conditions: in vivo; how it was run: as §3
[19] = Biodistribution in rhesus monkey cingulate cortex at 150.3 MBq, iv after 31 mins; conditions: in vivo; how it was run: as §1
Striatum [20] = assay: Biodistribution in rhesus monkey striatum at 150.3 MBq, iv after 31 mins; conditions: in vivo
[21] = Biodistribution in rhesus monkey cerebellum at 150.3 MBq, iv after 31 mins; conditions: in vivo; how it was run: as §1
[22] = Biodistribution in rhesus monkey entorhinal cortex at 150.3 MBq, iv after 33 mins; conditions: in vivo, 0.55 h; how it was run: as §2
[23] = Biodistribution in rhesus monkey cerebellum at 150.3 MBq, iv after 37 mins; conditions: in vivo; how it was run: as §1
[24] = Biodistribution in rhesus monkey occipital lobe at 150.3 MBq, iv after 37 mins; conditions: in vivo; how it was run: as §3
[25] = Biodistribution in rhesus monkey cerebellum at 150.3 MBq, iv after 39 mins; conditions: in vivo, 0.65 h; how it was run: as §1
[26] = Biodistribution in rhesus monkey occipital lobe at 150.3 MBq, iv after 39 mins; conditions: in vivo, 0.65 h; how it was run: as §3
Hippocampus [27] = assay: Biodistribution in rhesus monkey hippocampus at 150.3 MBq, iv after 41 mins; conditions: in vivo; how it was run: as §3
Striatum [28] = assay: Biodistribution in rhesus monkey striatum at 150.3 MBq, iv after 43 mins; conditions: in vivo
[29] = Biodistribution in rhesus monkey entorhinal cortex at 150.3 MBq, iv after 45 mins; conditions: in vivo, 0.75 h; how it was run: as §2
[30] = Biodistribution in rhesus monkey cerebellum at 150.3 MBq, iv after 47 mins; conditions: in vivo; how it was run: as §1
Hippocampus [31] = assay: Biodistribution in rhesus monkey hippocampus at 150.3 MBq, iv after 49 mins; conditions: in vivo; how it was run: as §3
[32] = Biodistribution in rhesus monkey cingulate cortex at 150.3 MBq, iv after 49 mins; conditions: in vivo; how it was run: as §2
[33] = Biodistribution in rhesus monkey occipital lobe at 150.3 MBq, iv after 49 mins; conditions: in vivo
How it was run: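 A male rhesus monkey was anaesthetised with ketamine 10 mg/kg im and placed in a head fixation device. A 20 min 68Ge-68Ga transmission scan was run for attenuation correction. Radiotracer in saline (pH 7.4) was given iv, about 52 pmol (18 ng), at 2.9 TBq/μmol at injection. A dynamic 3D PET scan followed for 90 min. Regional VOIs were defined on a T1-weighted MRI, with uptake expressed as %ID/mL.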

[34] = Biodistribution in rhesus monkey cingulate cortex at 150.3 MBq, iv after 57.5 mins; conditions: in vivo; how it was run: as §2
[35] = Biodistribution in rhesus monkey retina at 150.3 MBq, iv after 57.5 mins; conditions: in vivo
[36] = Biodistribution in rhesus monkey entorhinal cortex at 150.3 MBq, iv after 62.5 mins; conditions: in vivo; how it was run: as §2
Striatum [37] = assay: Biodistribution in rhesus monkey striatum at 150.3 MBq, iv after 67.5 mins; conditions: in vivo, 1.125 h
[38] = Biodistribution in rhesus monkey retina at 150.3 MBq, iv after 77.5 mins; conditions: in vivo
Hippocampus [39] = assay: Biodistribution in rhesus monkey hippocampus at 150.3 MBq, iv after 82.5 mins; conditions: in vivo, 1.375 h; how it was run: as §3
Striatum [40] = assay: Biodistribution in rhesus monkey striatum at 150.3 MBq, iv after 82.5 mins; conditions: in vivo, 1.375 h
[41] = Biodistribution in rhesus monkey retina at 150.3 MBq, iv after 82.5 mins; conditions: in vivo, 1.375 h
[42] = Biodistribution in rhesus monkey entorhinal cortex at 150.3 MBq, iv after 87.5 mins; conditions: in vivo; how it was run: as §2
[43] = Biodistribution in rhesus monkey cerebellum at 150.3 MBq, iv after 2.75 mins; conditions: in vivo, 165 s; how it was run: as §1
[44] = Biodistribution in rhesus monkey cerebellum at 150.3 MBq, iv after 8.5 mins; conditions: in vivo; how it was run: as §1

Drug uptake [1]: 40.52 kBq/ml | Drug uptake [2]: 39.28 kBq/ml | Drug uptake (Hippocampus [3]): 50.51 kBq/ml | Drug uptake [4]: 44.35 kBq/ml | Drug uptake [5]: 37.15 kBq/ml | Drug uptake [6]: 39.59 kBq/ml | Drug uptake (Striatum [7]): 39.4 kBq/ml | Drug uptake (Striatum [8]): 36.37 kBq/ml | Drug uptake (Hippocampus [9]): 34.09 kBq/ml | Drug uptake [10]: 22.54 kBq/ml | Drug uptake [11]: 19.28 kBq/ml | Drug uptake [12]: 18.9122 kBq/ml | Drug uptake [13]: 20.28 kBq/ml | Drug uptake [14]: 17.4 kBq/ml | Drug uptake (Hippocampus [15]): 16.72 kBq/ml | Drug uptake [16]: 14.42 kBq/ml | Drug uptake [17]: 15.04 kBq/ml | Drug uptake (Hippocampus [18]): 14.91 kBq/ml | Drug uptake [19]: 14.33 kBq/ml | Drug uptake (Striatum [20]): 14.4435 kBq/ml | Drug uptake [21]: 13.26 kBq/ml | Drug uptake [22]: 16.29 kBq/ml | Drug uptake [23]: 11.56 kBq/ml | Drug uptake [24]: 11.24 kBq/ml | Drug uptake [25]: 10.98 kBq/ml | Drug uptake [26]: 9.974 kBq/ml | Drug uptake (Hippocampus [27]): 11.5929 kBq/ml | Drug uptake (Striatum [28]): 11.39 kBq/ml | Drug uptake [29]: 10.89 kBq/ml | Drug uptake [30]: 10.15 kBq/ml | Drug uptake (Hippocampus [31]): 9.828 kBq/ml | Drug uptake [32]: 10.6 kBq/ml | Drug uptake [33]: 9.036 kBq/ml | Drug uptake [34]: 10.34 kBq/ml | Drug uptake [35]: 55.05 kBq/ml | Drug uptake [36]: 10.43 kBq/ml | Drug uptake (Striatum [37]): 9.576 kBq/ml | Drug uptake [38]: 50.63 kBq/ml | Drug uptake (Hippocampus [39]): 8.042 kBq/ml | Drug uptake (Striatum [40]): 8.324 kBq/ml | Drug uptake [41]: 52.3 kBq/ml | Drug uptake [42]: 10.53 kBq/ml | Drug uptake [43]: 41.81 kBq/ml | Drug uptake [44]: 27.59 kBq/ml
Structure (SMILES): [11CH3]Oc1cccc(C(=O)NCCN2CCN(c3ncccc3C#N)CC2)c1
